Screening results as filed in PubChem BioAssay.
A selection: hits, their analogues and other compounds. The true share with any hit is near 2.1%.
SUMO Mot1 rescue = SUMOylation pathway inhibition by Mot1-301 growth rescue; S. cerevisiae Mot1-301 growth rescue, ATP luminescence, 38.5C; percent above DMSO median, 100 means doubled; growth rescue, % at 18.8 µM; actives 1% (n = 320,000); AID 2716;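 active = every valid replicate shows activation above 250% relative to neutral control wells; inactive = the rest, any valid replicate at or below 250%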;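 note: OY570 slx delta 5 strain wells were the positive control but not used for scaling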
ARFGAP1 inhibitor = inhibits rat ARF GTPase activating protein 1. Arfgap1-stimulated ARF1 GTP hydrolysis, GDP FP detection. inhibition, % at 16.5 µM. actives 0.26% (n = 360,000). AID 651572;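 active = inhibition above a per-plate limit, mean inhibition of low control wells plus 3 SD, cut at about 25% in these data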;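 note: 0% = DMSO wells with enzyme and 100% = wells lacking Arfgap1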
Target sequence (Q62848 1-136 limits assumed): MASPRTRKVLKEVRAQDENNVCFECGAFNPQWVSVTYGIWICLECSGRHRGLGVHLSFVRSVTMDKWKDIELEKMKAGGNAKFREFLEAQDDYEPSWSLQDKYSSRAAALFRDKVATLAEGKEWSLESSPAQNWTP
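Assay system: Rat Arfgap1 GAP domain (His6, aa 1-136), purified enzyme | Buffer or medium: HEPES 25 mM pH 7.5, NaCl 150 mM, MgCl2, DTT | Schedule: GTP hydrolysis reaction 2 h at 25 °C | Signal: FP of antibody-bound GDP Alexa 633 tracer, ex 620/em 688 nm | Measure: Percent inhibition of Arfgap1-stimulated GTP hydrolysis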
A3G deaminase = blocks human APOBEC3G single-stranded DNA deamination | actives 0.28% (n = 330,000) | AID 493012 | recombinant A3G, ssDNA deamination FAM/TAMRA fluorescence | Q9HC16 | inhibition, % at 20 µM;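 active = inhibition of at least 40% at 20 µM, with no more than 30% in the related APOBEC3A deaminase screen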;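 note: plate controls were DMSO wells with A3G for no effect and wells lacking A3G enzyme for full effect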
A3A deaminase = inhibitors of human APOBEC3A DNA deaminase; P31941; recombinant A3A, FAM/TAMRA ssDNA deamination fluorescence; inhibition, % at 20 µM; actives 0.41% (n = 330,000);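 active = at least 40% inhibition at 20 µM here, with at most 30% in a related deaminase screen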;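 note: plate controls were A3A with DMSO for no effect and wells lacking A3A enzyme for full effect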
C2C12 statin = suppression of simvastatin myotoxicity | actives 0.78% (n = 330,000) | C2C12 myotubes + simvastatin, ATP luminescence, 48 h; scaled: DMSO 0, geranylgeraniol control 100 | AID 602340 | rescue of ATP level, % at 7.49 µM;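 active = mean ATP rescue above about 67%, or every replicate alone reaching that limit, limit read from the data, passing the limit was not always enough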;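 note: myotubes were challenged with 10 µM simvastatin during compound exposure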
ASAP1 inh = blocks human ASAP1-stimulated Arf1 GTP hydrolysis; Q9ULH1; GDP FP detection; inhibition, % at 16.5 µM; actives 0.19% (n = 360,000); AID 624377; in the data active = inhibition above about 25%;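 note: 0% = vehicle with enzyme and substrate and 100% = no enzyme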
Target sequence (Q9ULH1 325-724 limits assumed): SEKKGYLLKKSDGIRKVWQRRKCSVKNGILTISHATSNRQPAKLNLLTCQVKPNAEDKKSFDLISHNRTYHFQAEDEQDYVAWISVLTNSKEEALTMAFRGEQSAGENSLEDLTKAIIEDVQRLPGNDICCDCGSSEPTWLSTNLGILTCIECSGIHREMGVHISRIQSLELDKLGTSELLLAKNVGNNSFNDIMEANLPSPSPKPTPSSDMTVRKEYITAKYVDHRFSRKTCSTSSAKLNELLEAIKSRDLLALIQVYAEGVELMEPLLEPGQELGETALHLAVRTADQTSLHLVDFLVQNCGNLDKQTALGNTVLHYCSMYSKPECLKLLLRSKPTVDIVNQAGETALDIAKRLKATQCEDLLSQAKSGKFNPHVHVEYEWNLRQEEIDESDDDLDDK
Mot1 SUMO dose = SUMO pathway inhibitors in yeast Mot1-301 growth. shares compounds with SUMO Mot1 rescue. AID 493004. 2,300 tested, under 10 active. growth activity, percent, % at 42 µM. S. cerevisiae Mot1-301 galactose growth, ATP luminescence, 24 h; -100 = growth of slx-deleted rescue strain;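 active = Signal drops as the depositor expects, and the fitted half-maximal dose is no more than ten times the top valid tested dose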;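 note: more negative values mean stronger growth rescue toward the control strain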
An asterisk follows results filed as active; . = no result given; + = active, no number.

SMILES | SUMO Mot1 rescue | ARFGAP1 inhibitor | A3G deaminase | A3A deaminase | C2C12 statin | ASAP1 inh | Mot1 SUMO dose
COc1ccc(CN(C)S(=O)(=O)c2nnc(NC(=O)c3ccc(C)cc3)s2)cc1OC | 466* | -5 | -4 | -2 | 17 | 7 | 0
COc1ccc(C2CC(c3cccs3)=NN2C(=O)c2ccccc2)cc1OC (stereo not given) | 424* | -2 | -3 | 0 | 28 | 2 | 1
CCC(C)(C)n1nnnc1C(c1ccc(OC)c(OC)c1)N1CCN(c2cccc(OC)c2)CC1 (stereo not given) | + | 9 | -1 | -10 | -28 | 0 | 0
C[C@@H]1CN([C@H](C)CO)S(=O)(=O)c2ccc(C#Cc3ccccn3)cc2O[C@H]1CN(C)C(=O)C1CC1 | . | . | . | . | -3 | . | .
O=c1c2ccccc2nc(SCc2nnc(-c3ccccc3)o2)n1-c1ccc(F)cc1F | 466* | 1 | -6 | -2 | . | 4 | 0
COc1cccc(CCNC(=O)CC2C(=O)NCCN2Cc2ccc(Cl)c(F)c2)c1 (stereo not given) | -21 | 11 | -10 | -3 | 14 | 9 | .
CNC(=O)c1ccccc1NC(=O)c1c(O)c2c([nH]c1=O)CCCC2 | 522* | 10 | -2 | -2 | 3 | -2 | 0
CCCCn1c(/C=C/c2ccco2)nc2ccccc21 | 12 | -9 | 6 | 7 | . | -7 | .
CC(=O)Nc1ccc(C(=O)Nc2nc(-c3ccccn3)cs2)cc1 | -12 | 7 | -2 | 0 | . | -1 | .
CC(C)NC(=O)Nc1ccc2c(c1)CC(=O)N([C@@H](C)CO)C[C@H](C)[C@@H](CN(C)C)O2 | . | . | . | . | -3 | . | .
CO[C@H]1CN(C)C(=O)c2cc(NC(=O)Nc3cccc(Cl)c3)ccc2OC[C@@H](C)N(C(=O)Nc2c(C)noc2C)C[C@@H]1C | . | . | . | . | 18 | . | .
COc1ccccc1NC(=O)NCCc1c[nH]c2ccccc12 | 840* | 13 | -3 | 6 | -3 | 9 | -1
COc1cc(/C=N/n2c(-c3cc(C)[nH]n3)n[nH]c2=S)cc(OC)c1O | 7 | -5 | 38 | -1 | -2 | 8 | .
CCS(=O)(=O)N1CCC(C(=O)N2CCc3ccccc3C2)CC1 | 364* | -2 | 8 | 0 | -6 | 9 | 0
Cc1ccc(F)cc1NS(=O)(=O)c1ccc(Cl)s1 | 378* | . | -4 | -2 | -47 | . | 1
C=CCn1cc(C(C)=O)c(=O)[nH]c1=O | 610* | -1 | -6 | -2 | . | 7 | 1
COc1ccc(CCNC(=O)CCNC(=O)c2ccco2)cc1 | 1 | -4 | -4 | 10 | -4 | -1 | .
C=CCCCCCCCCc1nc(SCC(=O)O)n[nH]1 | -16 | -4 | -1 | 2 | -5 | -8 | .
COc1ccc(CC(=O)N/N=C/c2ccc(-c3ccc(F)cc3)o2)cc1OC | 9 | 3 | 6 | 3 | -10 | 9 | .
COc1ccc(-n2c3c(cc(C(=O)NCC(=O)c4ccccc4)c2=O)C(=O)CC(C)(C)C3)cc1 | 443* | 3 | -4 | 1 | -7 | 9 | 0
COc1ccc(NC(=O)CSc2nnc(-c3ccccn3)n2-c2ccccc2)cc1OC | 475* | 6 | -7 | -4 | -17 | -5 | 0
COc1ccc(NC(=O)Nc2ccc3c(c2)C(=O)N([C@H](C)CO)C[C@H](C)[C@H](CN(C)S(=O)(=O)c2ccc(C)cc2)O3)cc1 | . | . | . | . | -56 | . | .
CCCCc1n[nH]c(=S)n1Cc1ccc(C)cc1 | + | 6 | 23 | 0 | . | 3 | 1
CCCCNC(=O)c1cc2c(=O)n3cccc(C)c3nc2s1 | 163 | 18 | -7 | -3 | 2 | -6 | .
N=c1sccn1CC(=O)Nc1cccc(S(N)(=O)=O)c1 | 489* | -4 | -3 | 1 | 0 | -1 | 1
SMILES | SUMO Mot1 rescue | ARFGAP1 inhibitor | A3G deaminase | A3A deaminase | C2C12 statin | ASAP1 inh | Mot1 SUMO dose
CCOc1ccc(CCNC(=O)COC(=O)c2cccc(OC)c2O)cc1OCC | 541* | 21 | -14 | 2 | . | 0 | 0
CC(C)c1ccc2c(c1)CCC1C(C)(CN)CCCC21C (stereo not given) | 617* | 0 | . | . | -18 | 8 | -2
CCOC(=O)c1ccc(NC(=O)CSc2n[nH]c(-c3ccncc3)n2)cc1 | -20 | -8 | 5 | 34 | 13 | -8 | .
c1ccc(-c2nc(NCc3ccco3)c3ccccc3n2)nc1 | 505* | -6 | -1 | 1 | . | -2 | 0
CC(=O)c1cc(C)ccc1OC(=O)c1ccco1 | 429* | 7 | -8 | -1 | 9 | -11 | 1
COc1cc(/C=C/C(=O)O)ccc1O | 18 | 5 | -7 | 1 | -13 | -7 | .
COc1cc(Nc2cccc(-c3ccccc3)n2)cc(OC)c1OC | . | 5 | . | . | 4 | -6 | .
CN(C)C(=O)C[C@H]1CC[C@@H]2[C@H](COC[C@@H](O)CN2C(=O)c2ccncc2)O1 | . | . | . | . | 10 | . | .
O=C(CN1CCN(Cc2ccc(F)cc2)CC1)NCc1ccccc1 | 651* | 1 | -11 | -2 | -8 | 12 | 0
Cc1ccccc1Nc1c([N+](=O)[O-])ccc2c1=NC1(CCCCC1)N=2 | 768* | 18 | -1 | -1 | . | 2 | 0
CCCCn1c(/C=N/Nc2nc3ccccc3[nH]2)nc2ccccc21 | 418* | -4 | 3 | 1 | . | 13 | 0
CCCC#Cc1cnc2c(c1)C(=O)N([C@@H](C)CO)C[C@H](C)[C@H](CN(C)Cc1ccc3c(c1)OCO3)O2 | . | . | . | . | 14 | . | .
O=C(NC[C@H]1N[C@H](CO)[C@@H]1c1ccc(C2=CCCCC2)cc1)c1ccccc1 | . | . | . | . | -14 | . | .
O=C(NCc1ccco1)C1CC(=O)N(c2cccc(Cl)c2)C1 (stereo not given) | -17 | -1 | -3 | -3 | 8 | 4 | .
O=C(NCC1CCCO1)C1CC(c2ccc(Cl)c(Cl)c2)=NO1 (stereo not given) | 870* | 19 | -1 | 1 | -11 | -21 | 0
Cc1sc2nc(SCC(=O)NCCOCCO)n(C)c(=O)c2c1C | 983* | 0 | -1 | 1 | 13 | -5 | 0
O=C(CCCCCn1c(=O)[nH]c2ccsc2c1=O)NCc1ccc(F)cc1 | 883* | -11 | 0 | -1 | 120* | -6 | 0
CCC(C)[C@H](NC(=O)OC(C)(C)C)C(=O)NCC1CCC(C(=O)N[C@@H](Cc2ccccc2)C(=O)O)CC1 (stereo not given in full) | 628* | 1 | -6 | -2 | -4 | 11 | -1
Cn1nnnc1Sc1ncnc2scc(-c3ccccc3Br)c12 | -7 | -1 | -9 | -4 | -23 | -7 | .
O=C(CSc1nc(O)cc(=O)n1-c1ccccc1)NC1CCCCC1 | 584* | 5 | -4 | -2 | . | -3 | 0
